Experimental findings from ChEMBL document CHEMBL5120825, “The azulene scaffold from a medicinal chemist's perspective: Physicochemical and in vitro parameters relevant for drug discovery” (Eur J Med Chem, 2022) are described below.

SMILES strings stand for the structures. ≈ marks a conversion by molar mass, not a printed value. Where only a bound is given, the exact number is not on record here.

Data set [1] in a line: Photostability of the compound assessed as compound degradation administered as solid irradiated with sun light and measured after 7 days by HPLC analysis.
For data set [2], the target named is T1, Cytochrome P450 2C8 (Homo sapiens, UniProt P10632).
T1 sequence (P10632 whole entry): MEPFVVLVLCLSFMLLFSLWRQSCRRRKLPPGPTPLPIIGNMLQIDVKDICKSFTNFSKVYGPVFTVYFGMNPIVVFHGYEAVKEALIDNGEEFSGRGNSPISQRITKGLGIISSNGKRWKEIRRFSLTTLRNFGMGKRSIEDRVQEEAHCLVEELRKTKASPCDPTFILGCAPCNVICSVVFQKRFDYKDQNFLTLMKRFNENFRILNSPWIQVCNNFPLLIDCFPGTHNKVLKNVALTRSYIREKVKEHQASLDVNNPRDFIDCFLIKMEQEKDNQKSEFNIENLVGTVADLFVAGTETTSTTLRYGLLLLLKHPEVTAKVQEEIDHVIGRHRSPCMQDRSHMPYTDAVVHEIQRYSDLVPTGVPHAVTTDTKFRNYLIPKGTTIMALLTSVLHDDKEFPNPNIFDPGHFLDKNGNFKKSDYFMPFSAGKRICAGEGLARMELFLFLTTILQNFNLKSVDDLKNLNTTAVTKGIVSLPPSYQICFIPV
The experiment in a line: Inhibition of CYP2C8 in human liver microsomes using amodiaquine as substrate preincubated with compound followed by NADPH addition by LC-MS/MS analysis. Type of data set: ADME, Microsome. A general note: Liver microsomes are a subcellular fraction often used to study metabolism.

Data set [3] concerns the target Cytochrome P450 3A4 (Homo sapiens, UniProt P08684). The experiment in a line: Inhibition of CYP3A4 in human liver microsomes using midazolam as substrate preincubated with compound followed by NADPH addition by LC-MS/MS analysis. Type of data set: ADME, Microsome.
A short description of data set [4]: Stability of the compound at pH 7.4 assessed as half life measured after 24 hrs in presence of GSH by HPLC analysis. The data set is classed as physicochemical. To be noted: solution with GSH.
Data set [5] concerns the target Cytochrome P450 2D6 (Homo sapiens, UniProt P10635). The experiment in a line: Inhibition of CYP2D6 in human liver microsomes using dextromethorphan as substrate preincubated with compound followed by NADPH addition by LC-MS/MS analysis. The data set is classed as ADME, Microsome.
Data set [6] deals with Cytochrome P450 2C9 (Homo sapiens, UniProt P11712). Description: Inhibition of CYP2C9 in human liver microsomes using diclofenac as substrate preincubated with compound followed by NADPH addition by LC-MS/MS analysis. Type of data set: ADME, Microsome.
Cytochrome P450 2C9, sequence (P11712 whole entry): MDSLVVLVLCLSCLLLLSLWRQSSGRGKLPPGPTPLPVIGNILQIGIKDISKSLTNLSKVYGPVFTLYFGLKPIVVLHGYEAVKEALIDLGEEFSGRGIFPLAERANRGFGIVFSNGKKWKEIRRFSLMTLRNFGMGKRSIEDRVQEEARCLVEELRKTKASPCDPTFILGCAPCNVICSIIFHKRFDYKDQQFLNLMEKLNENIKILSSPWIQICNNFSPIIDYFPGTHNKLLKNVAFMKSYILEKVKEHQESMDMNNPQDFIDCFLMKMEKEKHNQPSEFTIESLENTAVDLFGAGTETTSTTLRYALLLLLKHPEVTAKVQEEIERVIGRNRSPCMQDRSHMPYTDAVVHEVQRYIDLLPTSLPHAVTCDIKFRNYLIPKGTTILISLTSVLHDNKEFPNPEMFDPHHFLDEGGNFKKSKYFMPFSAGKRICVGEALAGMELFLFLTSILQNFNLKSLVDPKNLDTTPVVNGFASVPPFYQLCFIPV
Data set [7] concerns the target Cytochrome P450 2C19 (Homo sapiens, UniProt P33261). The experiment in a line: Inhibition of CYP2C19 in human liver microsomes using mephenytoin as substrate preincubated with compound followed by NADPH addition by LC-MS/MS analysis. The data set is classed as ADME, Microsome.
Data set [8] can be described thus: Dissociation constant, pKa of the compound by dip probe absorption spectroscopy. The data set is classed as physicochemical.
A short description of data set [9]: Photostability of the compound at pH 4.1 assessed as compound degradation administered as solution irradiated with sun light and measured after 7 days by HPLC analysis. Type of data set: physicochemical. To be noted: time 7 day, read-out: Drug degradation. The essentials: (§1)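 Compound in solution was kept for 7 days under "mild" light-stress conditions, with no pH adjustment. The pH listed for each compound is the solution's own intrinsic pH. Result is % degradation of parent.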

Data set [10] can be described thus: Lipophilicity, logP of the compound. Type of data set: physicochemical. The conditions noted are these: octanol/water; read-out: logP.
A short description of data set [11]: Metabolic stability in human liver microsomes assessed as hepatic blood flow at 1 uM preincubated with compound followed by NADPH addition by LC-MS/MS analysis. Type of data set: ADME, Microsome. The conditions noted are these: read-out: QH.
Data set [12] in a line: Octanol-water partition coefficient, logD of the compound at pH 2 by HPLC analysis. The data set is classed as physicochemical. The conditions noted are these: read-out: logD.
Data set [13] can be described thus: Aqueous solubility of the compound at pH 6.8 incubated for 24 hrs under shaking condition by LC-UV analysis. Type of data set: physicochemical. The conditions noted are these: aqueous medium. Put shortly:
(§2)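 The highest concentration tested was 250 μM, so results are capped at that level. Values are reported in µg/ml.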

Data set [14] can be described thus: Photostability of the compound at pH 7.2 assessed as compound degradation administered as solution irradiated with sun light and measured after 7 days by HPLC analysis. Type of data set: physicochemical. The conditions noted are these: time 7 day, read-out: Drug degradation. Put shortly: as §1
A short description of data set [15]: Aqueous solubility of the compound at pH 2.2 incubated for 24 hrs under shaking condition by LC-UV analysis. Type of data set: physicochemical. The conditions noted are these: aqueous medium. Put shortly:
as §2

Data set [16] in a line: Octanol-water partition coefficient, logD of the compound at pH 11 by HPLC analysis. The data set is classed as physicochemical. The conditions noted are these: read-out: logD.
A short description of data set [17]: Permeability of the compound at pH 7.4 by PAMPA assay. To be noted: read-out: permeability. The data set is classed as ADME. Background: The PAMPA barrier holds no transporters, so it reflects passive diffusion.
Data set [18] can be described thus: Aqueous solubility of the compound at pH 4.5 incubated for 24 hrs under shaking condition by LC-UV analysis. The data set is classed as physicochemical. To be noted: aqueous medium. The essentials:
as §2

The nature of data set [19]: Hydrolytic stability of the compound in aqueous HCl assessed as compound decomposition measured after 3 days by HPLC analysis. To be noted: time 3 day, read-out: Drug degradation. Type of data set: physicochemical. Put shortly: (§3)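 Compound was held for 3 days at 40 °C in 0.1 M HCl in water or in aqueous buffer at pH 7.4. Dissolution was confirmed by eye, and decomposition is reported as % loss of parent.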

Data set [20] can be described thus: Hydrolytic stability of the compound in aqueous buffer at pH 7.4 assessed as compound decomposition measured after 3 days by HPLC analysis. Type of data set: physicochemical. The conditions noted are these: time 3 day, read-out: Drug degradation. Put shortly: as §3
Data set [21] in a line: Photostability of the compound at pH 5.3 assessed as compound degradation administered as solution irradiated with sun light and measured after 7 days by HPLC analysis. The data set is classed as physicochemical. The conditions noted are these: time 7 day, read-out: Drug degradation. Put shortly: as §1
Data set [22] can be described thus: Photostability of the compound at pH 5.8 assessed as compound degradation administered as solution irradiated with sun light and measured after 7 days by HPLC analysis. Type of data set: physicochemical. The conditions noted are these: time 7 day, read-out: Drug degradation. Put shortly:
as §1

The nature of data set [23]: Photostability of the compound at pH 8.7 assessed as compound degradation administered as solution irradiated with sun light and measured after 7 days by HPLC analysis. Type of data set: physicochemical. To be noted: time 7 day, read-out: Drug degradation. Put shortly: as §1
Data set [24] can be described thus: Photostability of the compound at pH 4.0 assessed as compound degradation administered as solution irradiated with sun light and measured after 7 days by HPLC analysis. The conditions noted are these: time 7 day, read-out: Drug degradation. The data set is classed as physicochemical. The essentials:
as §1

Data set [25] is described as follows: Photostability of the compound at pH 7.1 assessed as compound degradation administered as solution irradiated with sun light and measured after 7 days by HPLC analysis. The data set is classed as physicochemical. To be noted: time 7 day, read-out: Drug degradation. Put shortly:
as §1

Cytochrome P450 2D6, sequence (P10635 whole entry): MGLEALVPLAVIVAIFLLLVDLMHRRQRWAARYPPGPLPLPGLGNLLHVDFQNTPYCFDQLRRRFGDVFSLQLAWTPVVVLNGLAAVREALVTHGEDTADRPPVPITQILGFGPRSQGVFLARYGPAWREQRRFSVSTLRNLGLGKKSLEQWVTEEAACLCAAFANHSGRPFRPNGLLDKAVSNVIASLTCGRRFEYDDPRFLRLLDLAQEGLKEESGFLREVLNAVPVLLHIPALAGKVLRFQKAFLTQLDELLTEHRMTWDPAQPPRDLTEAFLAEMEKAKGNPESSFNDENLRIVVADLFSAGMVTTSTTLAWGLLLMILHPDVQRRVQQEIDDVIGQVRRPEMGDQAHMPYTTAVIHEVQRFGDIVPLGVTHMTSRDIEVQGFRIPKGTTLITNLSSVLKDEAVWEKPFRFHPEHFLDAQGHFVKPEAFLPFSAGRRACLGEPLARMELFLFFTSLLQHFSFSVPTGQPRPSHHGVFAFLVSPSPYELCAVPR
Cytochrome P450 3A4, sequence (P08684 whole entry): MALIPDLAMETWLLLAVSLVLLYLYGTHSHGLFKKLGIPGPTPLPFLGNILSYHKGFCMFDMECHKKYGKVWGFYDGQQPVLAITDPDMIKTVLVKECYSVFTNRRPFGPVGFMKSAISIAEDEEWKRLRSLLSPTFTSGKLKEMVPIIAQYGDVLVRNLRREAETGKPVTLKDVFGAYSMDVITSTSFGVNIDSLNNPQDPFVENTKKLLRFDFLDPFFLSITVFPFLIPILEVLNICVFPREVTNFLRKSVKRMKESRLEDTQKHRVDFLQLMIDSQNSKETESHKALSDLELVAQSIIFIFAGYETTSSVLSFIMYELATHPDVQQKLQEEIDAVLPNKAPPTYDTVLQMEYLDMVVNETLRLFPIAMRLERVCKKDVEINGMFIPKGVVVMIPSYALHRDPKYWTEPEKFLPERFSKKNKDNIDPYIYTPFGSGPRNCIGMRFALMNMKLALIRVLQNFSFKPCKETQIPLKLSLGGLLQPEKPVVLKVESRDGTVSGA
Cytochrome P450 2C19, sequence (P33261 whole entry): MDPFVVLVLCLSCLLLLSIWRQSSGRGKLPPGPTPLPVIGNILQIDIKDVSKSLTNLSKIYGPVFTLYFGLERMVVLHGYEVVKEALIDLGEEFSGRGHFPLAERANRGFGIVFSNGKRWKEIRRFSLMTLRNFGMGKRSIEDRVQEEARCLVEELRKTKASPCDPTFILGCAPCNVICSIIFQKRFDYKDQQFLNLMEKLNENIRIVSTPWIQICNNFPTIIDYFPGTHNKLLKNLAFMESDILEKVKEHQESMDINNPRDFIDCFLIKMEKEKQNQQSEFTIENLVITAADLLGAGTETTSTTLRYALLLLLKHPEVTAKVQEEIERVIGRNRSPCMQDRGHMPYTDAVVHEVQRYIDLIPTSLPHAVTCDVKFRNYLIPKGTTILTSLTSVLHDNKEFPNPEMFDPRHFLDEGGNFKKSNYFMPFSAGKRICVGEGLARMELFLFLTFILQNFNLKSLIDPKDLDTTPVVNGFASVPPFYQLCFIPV

As for `O=C(O)c1ccc2ccc(C(=O)c3ccccc3)c-2cc1`, the degraded at 168 h in data set [1] and in data set [9] was < 0.5% each time. Moreover, the IC50 in data set [2], in data set [3], in [5], in data set [6] and in data set [7] was > 50 µM each time. The half-life (in general, the time in which the quantity being followed falls by half) in data set [4] is > 41.7 days. Besides, the pKa (usually the negative logarithm of the acid dissociation constant) in data set [8] is 3.2.
For `CN1CCN(C(=O)c2ccc3ccc(C(=O)c4ccccc4)c-3cc2)CC1`, in [10], the logP (commonly the decadic logarithm of the partition coefficient of the neutral form, usually between octanol and water) was 3. Further, the hepatic extraction ratio at 1 µM in [11] is 0.48. The degraded at 168 h in [1] and in data set [14] was < 0.5% in each case. Also, the logD in data set [12] and in data set [16] was 1.2 in each case. Besides, the IC50 (as a rule, the concentration needed to halve the response being measured) in [2] is > 50 µM; in [3], > 50 µM; in data set [5] it was > 50 µM; in data set [6], 39 µM; in data set [7] it was > 50 µM. For the same compound, the solubility (thermodynamic) (commonly the concentration in solution at equilibrium with solid) at 24 h is > 73 µg/mL in data set [13], > 90 µg/mL in [15] and 67 µg/mL (≈ 187 µM) in data set [18]. For the same compound, in data set [17], the Papp is 8.4 ×10⁻⁶ cm/s.
On to `CN(C)C(=O)Cc1ccc2cccc-2cc1`, for which the logP in data set [10] is 2.2. Further, the hepatic extraction ratio at 1 µM in data set [11] turned out to be 0.27. For the same compound, the degraded at 168 h in data set [1] is < 0.5%; in [21] it was 12%. The figures for the logD in [12] and in data set [16] were 2.5 and 2.2, respectively. The degraded at 72 h was 2% in data set [19] and < 0.5% in data set [20]. Besides, the thermodynamic solubility at 24 h in [13] was > 43 µg/mL; in data set [15], > 44 µg/mL; in data set [18], > 45 µg/mL. For the same compound, the half-life in data set [4] was > 41.7 days. Also, the Papp in [17] came to 8.7 ×10⁻⁶ cm/s.
As for `O=C(NCCO)c1ccc2ccc(C(=O)c3ccccc3)c-2cc1`, in [10], the logP was determined as 2.2. The hepatic extraction ratio at 1 µM in [11] was < 0.23. Further, the degraded at 168 h in [1] and in data set [22] was < 0.5% each time. For the same compound, the pH-dependent lipophilicity (logD) (commonly lipophilicity at a set pH, counting ionised and neutral species) is 2.3 in data set [12] and 2.2 in data set [16]. In addition, the IC50 in data set [2], in data set [3], in data set [5], in [6] and in data set [7] was > 50 µM each time. Further, the solubility (thermodynamic) at 24 h in data set [13] came out at 4 µg/mL (≈ 12.5 µM); in data set [15], 14 µg/mL (≈ 43.8 µM); in data set [18], 6 µg/mL (≈ 18.8 µM). In addition, the Papp in [17] came to 1.8 ×10⁻⁶ cm/s.
On to `c1cc2ccc(CN3CCCCC3)ccc-2c1`, for which, in data set [10], the logP was > 5.5. In data set [11], the hepatic extraction ratio at 1 µM was determined as 0.75. For the same compound, the degraded at 168 h in [1] is < 0.5%; in data set [23], 3.5%. Further, the logD is 0.8 in data set [12] and > 5.5 in data set [16]. Also, the IC50 was > 50 µM in data set [2]; > 50 µM in data set [3]; 17 µM in data set [5]; > 50 µM in data set [6]; 2.3 µM in data set [7]. The solubility (thermodynamic) at 24 h in [13] was 31 µg/mL (≈ 138 µM); in data set [15], > 56 µg/mL. For the same compound, in [17], the Papp was found to be 3.4 ×10⁻⁶ cm/s.
As for `O=C(O)c1ccc2cccc-2cc1`, the degraded at 168 h in data set [1] and in data set [24] was < 0.5% each time. The degraded at 72 h in data set [19] was 1.5%; in data set [20], < 0.5%. The half-life in data set [4] was > 41.7 days. In [8], the pKa turned out to be 3.5.
As to `O=C(Cn1ccccc1=O)Nc1cc2cccccc-2c1`, the logP in [10] came to 1.7. Also, the hepatic extraction ratio at 1 µM in data set [11] is < 0.23. Besides, the degraded at 168 h is < 0.5% in [1] and 85% in data set [25]. Further, the values for the logD in [12] and in data set [16] were 2 and 1.7, respectively. Besides, the degraded at 72 h in data set [19] is 3.5%; in [20], < 0.5%. Also, the solubility (thermodynamic) at 24 h in data set [13] was found to be 2 µg/mL (≈ 7.19 µM); in data set [15], 4 µg/mL (≈ 14.4 µM); in data set [18] it was 2 µg/mL (≈ 7.19 µM). Moreover, the half-life in data set [4] was > 41.7 days. Besides, in [17], the Papp was 3.7 ×10⁻⁶ cm/s.
